Assay results from paper PMC3924769 (Cell metabolism, 2014).

Columns and labels:
daf-9(dh6) worms = assay: daf-9; format: in vivo, C. elegans; settings: 27 °C; for daf-9(dh6) dauer rescue activity (in vivo), in words: 0.1 nM – 500 nM tested
Method in brief: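 Test compound in ethanol (0.1–500 nM final, calculated over the agar volume) or ethanol alone was mixed with concentrated E. coli OP50 and plated on cholesterol-free NGM agar. About 100 daf-9(dh6) eggs from a 4–8 h egg lay were added per plate and scored for dauer arrest versus development after 60 h at 27 °C. A reference dafachronic acid at 100 nM was the positive control. Two replicates, mean ±SD.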

DAF-12 [1] = target: T1, DAF-12 (Caenorhabditis elegans, UniProt G5EFF5); assay: Alphascreen assay for ligand-dependent recruitment of SRC1-4 peptide by DAF-12; format: biochemical, C. elegans; settings: read-out: EC50, recruitment of SRC1-4 peptide by DAF-12
T1 sequence (G5EFF5 1-753): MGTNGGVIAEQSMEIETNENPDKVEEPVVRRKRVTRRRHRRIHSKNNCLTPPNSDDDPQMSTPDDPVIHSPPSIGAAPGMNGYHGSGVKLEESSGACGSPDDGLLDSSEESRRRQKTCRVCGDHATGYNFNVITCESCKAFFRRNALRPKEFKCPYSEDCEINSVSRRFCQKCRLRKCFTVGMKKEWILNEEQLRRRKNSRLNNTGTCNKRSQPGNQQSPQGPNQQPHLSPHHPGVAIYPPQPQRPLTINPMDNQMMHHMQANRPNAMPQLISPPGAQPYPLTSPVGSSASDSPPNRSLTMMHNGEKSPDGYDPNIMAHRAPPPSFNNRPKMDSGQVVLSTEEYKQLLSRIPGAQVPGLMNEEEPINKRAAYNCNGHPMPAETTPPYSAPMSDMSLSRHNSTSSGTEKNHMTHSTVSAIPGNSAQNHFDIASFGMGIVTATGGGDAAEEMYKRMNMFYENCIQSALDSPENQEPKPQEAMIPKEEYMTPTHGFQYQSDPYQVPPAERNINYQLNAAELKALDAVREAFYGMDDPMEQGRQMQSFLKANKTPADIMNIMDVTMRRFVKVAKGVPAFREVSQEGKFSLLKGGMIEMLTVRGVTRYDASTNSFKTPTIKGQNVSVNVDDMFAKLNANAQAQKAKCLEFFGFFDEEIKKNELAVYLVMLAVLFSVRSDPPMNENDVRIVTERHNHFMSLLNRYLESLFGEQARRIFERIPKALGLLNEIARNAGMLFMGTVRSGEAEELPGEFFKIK
Method in brief: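 Test compound binding to DAF-12 was measured by AlphaScreen as ligand-dependent recruitment of the SRC1-4 peptide, which carries the SRC-1 NR-box motif. Signal was expressed as fold activation over an ethanol control and reported as mean ±SEM.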

DAF-12 [2] = target: T1, DAF-12; assay: Luciferase assay for DAF-12 transcriptional activation in HEK-293T cells; format: cell-based, C. elegans; settings: 1 nM – 3125 nM tested
Method in brief: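 HEK-293T cells were calcium-phosphate co-transfected with full-length DAF-12, a mir84p-luciferase reporter, GFP and β-galactosidase vectors. Ethanol solutions of test compound (1–3125 nM), or ethanol alone, were added 8 h post-transfection. Luciferase and β-galactosidase activities were read 16 h after addition. A reference dafachronic acid at 100 nM was the positive control. Triplicates, mean ±SD.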

[3] = tested on: glp-1;daf-36 double mutant worms; assay: Lifespan of germline-deficient glp-1; format: in vivo, C. elegans; settings: 100 nM, glp-1;daf-36 worms

Row | Structure (SMILES) | daf-9(dh6) dauer rescue activity (in vivo), in words (daf-9(dh6) worms) | EC50 (DAF-12 [1]) | DAF-12 activation in luciferase assay (in vitro), in words (DAF-12 [2]) | Restoration of glp-1-dependent lifespan extension [3] | EC50 (daf-9(dh6) worms; read-out: EC50, daf-9(dh6) dauer rescue, plate based assay, synthetic compound)
1 | C[C@H](CCC[C@H](C)C(=O)O)[C@H]1CC[C@H]2C3=CCC4C[C@H](O)CC[C@]4(C)[C@H]3CC[C@]12C (stereo partly drawn) [3α-OH-Δ^7-DA, (25S)-3α-hydroxy cholest-7-enoic acid] | active | 200 nM | active | – | –
2 | CC(CCCC(C)C1CCC2C3=CCC4CC(O)CCC4(C)C3CCC21C)C(=O)O (stereo not drawn) [3β-OH-Δ^7-DA] | – | – | did not activate DAF-12 in mammalian cells at any tested concentration | – | –
3 | C[C@H](CCC[C@H](C)C(=O)O)[C@H]1CC[C@H]2[C@@H]3CCC4CC(=O)CC[C@]4(C)[C@H]3CC[C@]12C (stereo partly drawn) [Δ^0-DA, (25S)-3-keto-cholestanoic acid] | active | – | active | – | –
4 | CC(CCC[C@@H](C)[C@H]1CC[C@H]2C3=CCC4CC(=O)C=C[C@]4(C)[C@H]3CC[C@]12C)C(=O)O (some centres unmarked) [Δ^1,7-DA, 3-oxocholesta-1,7-dienoic acid] | – | 15 nM | – | fully restore glp-1-dependent lifespan extension | 2 nM
5 | C[C@H](CCC[C@H](C)C(=O)O)[C@H]1CC[C@H]2C3=CC[C@H]4CC(=O)CC[C@]4(C)[C@H]3CC[C@]12C [Δ^7-DA, Δ^7-dafachronic acid, reference compound] | – | 8 nM | – | fully restore glp-1-dependent lifespan extension | –
